For one assay, the target named is T1, Galectin-8 (Homo sapiens, UniProt O00214).
T1 sequence (O00214 whole entry): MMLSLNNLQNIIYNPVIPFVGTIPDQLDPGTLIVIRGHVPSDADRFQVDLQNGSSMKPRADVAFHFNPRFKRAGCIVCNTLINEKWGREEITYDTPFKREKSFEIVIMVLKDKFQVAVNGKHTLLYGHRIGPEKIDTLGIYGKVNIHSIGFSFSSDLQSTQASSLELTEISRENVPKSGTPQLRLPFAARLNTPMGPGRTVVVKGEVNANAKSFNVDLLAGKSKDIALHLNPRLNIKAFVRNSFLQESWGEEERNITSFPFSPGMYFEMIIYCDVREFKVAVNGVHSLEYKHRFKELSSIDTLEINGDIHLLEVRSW
The assay is described as follows: Binding affinity to human galectin 8 N-terminal domain at 20 degC by competitive fluorescence polarization assay. The essentials: (§1)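 Human galectin (galectin-3, or the N-terminal domain of galectin-8 or -9) run in a competitive fluorescence polarization assay at 20 °C. Kd values were derived from inhibition of the fluorescent probe binding.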
For orientation: Fluorescence polarisation rises when a labelled molecule tumbles more slowly, as on binding a larger partner.

The target of a further assay is Galectin-3 (Homo sapiens, UniProt P17931). Nature of the assay: Binding affinity to human galectin 3 at 20 degC by competitive fluorescence polarization assay. The essentials: as §1
A further assay deals with Galectin-9 (Homo sapiens, UniProt O00182). The assay is described as follows: Binding affinity to human galectin 9 N-terminal domain at 20 degC by competitive fluorescence polarization assay. The essentials:
as §1

A further assay concerns the target Galectin-7 (Homo sapiens, UniProt P47929). Nature of the assay: Binding affinity to human galectin 7 at 4 degC by competitive fluorescence polarization assay. A digest of the protocol: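 Human galectin-7 was tested in a competitive fluorescence polarization assay at 4 °C because assay sensitivity is lower. Kd values were derived from inhibition of the fluorescent probe binding.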

Sequence of Galectin-7 (P47929 whole entry): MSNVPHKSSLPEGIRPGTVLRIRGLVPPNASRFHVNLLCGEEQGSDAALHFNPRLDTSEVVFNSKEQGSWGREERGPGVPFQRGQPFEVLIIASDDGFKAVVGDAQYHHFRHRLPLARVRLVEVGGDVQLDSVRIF
Sequence of Galectin-3 (P17931 whole entry, the tested form may be a part): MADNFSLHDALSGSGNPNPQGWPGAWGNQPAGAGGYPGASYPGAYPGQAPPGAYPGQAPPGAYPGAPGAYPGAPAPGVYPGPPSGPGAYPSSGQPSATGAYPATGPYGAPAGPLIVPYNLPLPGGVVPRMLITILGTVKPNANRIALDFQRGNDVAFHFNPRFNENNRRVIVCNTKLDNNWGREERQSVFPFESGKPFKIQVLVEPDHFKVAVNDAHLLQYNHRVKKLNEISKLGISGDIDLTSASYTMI
Sequence of Galectin-9 (O00182 whole entry, the tested form may be a part): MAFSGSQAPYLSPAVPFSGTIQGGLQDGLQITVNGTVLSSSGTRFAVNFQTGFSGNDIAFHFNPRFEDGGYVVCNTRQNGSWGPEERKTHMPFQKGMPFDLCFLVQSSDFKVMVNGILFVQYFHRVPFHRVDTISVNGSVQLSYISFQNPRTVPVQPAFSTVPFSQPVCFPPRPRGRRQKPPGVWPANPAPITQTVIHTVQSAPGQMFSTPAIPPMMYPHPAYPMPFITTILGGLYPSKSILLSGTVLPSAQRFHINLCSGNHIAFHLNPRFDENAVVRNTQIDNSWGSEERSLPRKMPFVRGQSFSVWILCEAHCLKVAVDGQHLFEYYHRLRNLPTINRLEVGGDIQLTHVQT

For `C=CCNC(=O)c1cn([C@H]2[C@@H](O)[C@@H](CO)O[C@@H](S[C@@H]3O[C@H](CO)[C@H](O)[C@H](n4cc(C(=O)NCC=C)nn4)[C@H]3O)[C@@H]2O)nn1`, the Kd at Galectin-8 turned out to be 66 µM; on Galectin-3 it was 0.065 µM; on Galectin-9 it was 0.74 µM; on Galectin-7, 3.4 µM.
On to `CS[C@@H]1O[C@H](CO)[C@H](O)[C@H](n2nnc(C(N)=O)c2N)[C@H]1O`, for which the dissociation constant Kd on Galectin-8 is over 5000 µM; at Galectin-3, over 2000 µM; on Galectin-9 it was over 5000 µM; at Galectin-7, 2700 µM.
For `COc1cc(OC)cc(C(=O)N[C@@H]2[C@@H](O)[C@@H](S[C@@H]3O[C@H](CO)[C@H](O)[C@H](NC(=O)c4cc(OC)cc(OC)c4)[C@H]3O)O[C@H](CO)[C@@H]2O)c1`, the Kd on Galectin-8 was determined as 100 µM; on Galectin-3 it was 0.05 µM; on Galectin-9 it was 1.8 µM; at Galectin-7, 2.8 µM.
`O=C(NCCc1ccccc1)c1cn([C@H]2[C@@H](O)[C@@H](CO)O[C@@H](S[C@@H]3O[C@H](CO)[C@H](O)[C@H](n4cc(C(=O)NCCc5ccccc5)nn4)[C@H]3O)[C@@H]2O)nn1`: the dissociation constant (Kd) on Galectin-8 is 20 µM; on Galectin-3 it was 0.15 µM; on Galectin-9 it was 1.1 µM; at Galectin-7 it was 2 µM.
The matching figures for `CS[C@@H]1O[C@H](CO)[C@H](O)[C@H](n2ccnn2)[C@H]1O`: over 5000 µM, over 5000 µM, over 5000 µM and 2400 µM.
With `CCCc1cn([C@H]2[C@@H](O)[C@@H](CO)O[C@@H](SC)[C@@H]2O)nn1`, the Kd at Galectin-8 was over 5000 µM; at Galectin-3 it was over 5000 µM; on Galectin-9, over 5000 µM; at Galectin-7, 2200 µM.
Turning to `CS[C@@H]1O[C@H](CO)[C@H](O)[C@H](n2cc(CO)nn2)[C@H]1O`, the Kd is over 5000 µM at Galectin-8, over 5000 µM at Galectin-3, over 5000 µM on Galectin-9 and 2500 µM at Galectin-7.
`CO[C@@H]1O[C@H](CO)[C@@H](O[C@@H]2O[C@H](CO)[C@H](O)[C@H](n3cc(C(=O)NCc4ccccc4)nn3)[C@H]2O)[C@H](O)[C@H]1NC(C)=O`: the Kd at Galectin-8 was over 2000 µM; on Galectin-3, 1.5 µM; on Galectin-9, 12 µM; at Galectin-7, 74 µM.
On to `CO[C@@H]1O[C@H](CO)[C@@H](O[C@@H]2O[C@H](CO)[C@H](O)[C@H](n3cc(C(=O)Nc4cccc5ccccc45)nn3)[C@H]2O)[C@H](O)[C@H]1NC(C)=O`, for which the dissociation constant Kd on Galectin-8 is over 2000 µM; on Galectin-3, 0.66 µM; at Galectin-9, 13 µM; on Galectin-7, 83 µM.
The like results for `CCCCNC(=O)c1cn([C@H]2[C@@H](O)[C@@H](CO)O[C@@H](S[C@@H]3O[C@H](CO)[C@H](O)[C@H](n4cc(C(=O)NCCCC)nn4)[C@H]3O)[C@@H]2O)nn1` were, in that order, 58 µM, 0.029 µM, 1.1 µM and 5.4 µM.
For the compound `O=C(NCc1ccccc1)c1cn([C@H]2[C@@H](O)[C@@H](CO)O[C@@H](S[C@@H]3O[C@H](CO)[C@H](O)[C@H](n4cc(C(=O)NCc5ccccc5)nn4)[C@H]3O)[C@@H]2O)nn1`, the Kd on Galectin-8 came to 47 µM; at Galectin-3 it was 0.39 µM; on Galectin-9, 0.53 µM; at Galectin-7 it was 8.3 µM.
As for `CC(O)CNC(=O)c1cn([C@H]2[C@@H](O)[C@@H](CO)O[C@@H](S[C@@H]3O[C@H](CO)[C@H](O)[C@H](n4cc(C(=O)NCC(C)O)nn4)[C@H]3O)[C@@H]2O)nn1` (some centres undefined), the dissociation constant Kd at Galectin-8 was found to be 58 µM; on Galectin-3, 0.12 µM; on Galectin-9, 2.1 µM; at Galectin-7, 5 µM.
Consider `COCCNC(=O)c1cn([C@H]2[C@@H](O)[C@@H](CO)O[C@@H](S[C@@H]3O[C@H](CO)[C@H](O)[C@H](n4cc(C(=O)NCCOC)nn4)[C@H]3O)[C@@H]2O)nn1`, for which the Kd was found to be 90 µM on Galectin-8, 0.25 µM at Galectin-3, 2.3 µM on Galectin-9 and 4.7 µM at Galectin-7.
In the case of `CNC(=O)c1cn([C@H]2[C@@H](O)[C@@H](CO)O[C@@H](O[C@H]3[C@H](O)[C@@H](NC(C)=O)[C@H](OC)O[C@@H]3CO)[C@@H]2O)nn1`, the Kd on Galectin-8 was over 2000 µM; at Galectin-9, 73 µM; on Galectin-7, 130 µM.
Turning to `CNC(=O)c1cn([C@H]2[C@@H](O)[C@@H](CO)O[C@@H](S[C@@H]3O[C@H](CO)[C@H](O)[C@H](n4cc(C(=O)NC)nn4)[C@H]3O)[C@@H]2O)nn1`, the Kd at Galectin-8 was found to be 81 µM; on Galectin-3 it was 0.12 µM; on Galectin-9, 0.91 µM; at Galectin-7 it was 8 µM.
In the case of `CO[C@@H]1O[C@H](CO)[C@@H](O[C@@H]2O[C@H](CO)[C@H](O)[C@H](NC(=O)c3ccc4ccccc4c3)[C@H]2O)[C@H](O)[C@H]1NC(C)=O`, the Kd at Galectin-8 was over 100 µM; at Galectin-3, 0.48 µM; on Galectin-9 it was over 100 µM; on Galectin-7, over 100 µM.
In the case of `COC(=O)c1cn([C@H]2[C@@H](O)[C@@H](CO)O[C@@H](SC)[C@@H]2O)nn1`, the Kd on Galectin-8 was over 5000 µM; on Galectin-3, 1300 µM; on Galectin-9 it was 430 µM; at Galectin-7, over 5000 µM.
In the case of `CS[C@@H]1O[C@H](CO)[C@H](O)[C@H](n2cc(C3(O)CCCCC3)nn2)[C@H]1O`, the dissociation constant Kd on Galectin-8 is over 5000 µM; on Galectin-3, 1600 µM; on Galectin-9, 1000 µM; at Galectin-7, over 5000 µM.
With `CS[C@@H]1O[C@H](CO)[C@H](O)[C@H](n2cc(-c3ccccc3)nn2)[C@H]1O`, the Kd at Galectin-8 is over 5000 µM; on Galectin-3, 150 µM; at Galectin-9, 1300 µM; on Galectin-7 it was 1700 µM.
With `COc1cccc(-c2cn([C@H]3[C@@H](O)[C@@H](CO)O[C@@H](SC)[C@@H]3O)nn2)c1`, the Kd on Galectin-8 is over 5000 µM; at Galectin-3, 130 µM; on Galectin-9 it was 2100 µM; on Galectin-7, 2800 µM.
On to `COc1ccc(-c2cn([C@H]3[C@@H](O)[C@@H](CO)O[C@@H](SC)[C@@H]3O)nn2)cc1`, for which the equilibrium dissociation constant (Kd) is 260 µM on Galectin-3, over 5000 µM on Galectin-9 and 2000 µM on Galectin-7.
`CS[C@@H]1O[C@H](CO)[C@H](O)[C@H](n2cc(-c3ccccc3F)nn2)[C@H]1O`: the Kd was over 5000 µM on Galectin-8, 200 µM on Galectin-3, 1700 µM on Galectin-9 and over 2000 µM at Galectin-7.
`CS[C@@H]1O[C@H](CO)[C@H](O)[C@H](n2cc(-c3cccc4ccccc34)nn2)[C@H]1O`: the Kd was over 5000 µM at Galectin-8, 120 µM at Galectin-3, 690 µM on Galectin-9 and 810 µM at Galectin-7.
As for `CS[C@@H]1O[C@H](CO)[C@H](O)[C@H](n2cc(-c3cccnc3)nn2)[C@H]1O`, the Kd at Galectin-8 turned out to be 670 µM; on Galectin-3 it was 1900 µM; at Galectin-9, 1600 µM.
As for `CS[C@@H]1O[C@H](CO)[C@H](O)[C@H](n2cc(S(=O)(=O)c3ccc(C)cc3)nn2)[C@H]1O`, the equilibrium dissociation constant (Kd) on Galectin-3 came to 130 µM; on Galectin-9 it was 330 µM; at Galectin-7, 2000 µM.
As for `CS[C@@H]1O[C@H](CO)[C@H](O)[C@H](n2nncc2S(=O)(=O)c2ccc(C)cc2)[C@H]1O`, the Kd is over 5000 µM on Galectin-3 and 1600 µM on Galectin-9.
Turning to `CNC(=O)c1nnn([C@H]2[C@@H](O)[C@@H](CO)O[C@@H](SC)[C@@H]2O)c1C(=O)NC`, the dissociation constant (Kd) at Galectin-3, on Galectin-9 and on Galectin-7 was over 5000 µM in each case.
For `CNC(=O)c1cn([C@H]2[C@@H](O)[C@@H](CO)O[C@@H](SC)[C@@H]2O)nn1`, the Kd is over 5000 µM at Galectin-8 and 1100 µM on Galectin-9.
As to `CCCCNC(=O)c1cn([C@H]2[C@@H](O)[C@@H](CO)O[C@@H](SC)[C@@H]2O)nn1`, the equilibrium dissociation constant (Kd) is over 5000 µM on Galectin-8, 150 µM on Galectin-3, 640 µM on Galectin-9 and 1100 µM at Galectin-7.
The like results for `CS[C@@H]1O[C@H](CO)[C@H](O)[C@H](n2cc(C(=O)NCCCO)nn2)[C@H]1O` were, in that order, over 5000 µM, 360 µM, 1900 µM and 1500 µM.
In the case of `CS[C@@H]1O[C@H](CO)[C@H](O)[C@H](n2cc(C(=O)NCCN3CCOCC3)nn2)[C@H]1O`, the Kd was over 5000 µM at Galectin-8, 520 µM at Galectin-3, 470 µM at Galectin-9 and over 5000 µM at Galectin-7.
Take `CO[C@@H]1O[C@H](CO)[C@H](O)[C@H](O)[C@H]1O`: the results for the equilibrium dissociation constant (Kd) at Galectin-9 and on Galectin-7 were 3300 µM and 4800 µM, respectively.
Regarding `CS[C@@H]1O[C@H](CO)[C@H](O)[C@H](n2cc(C(=O)NCc3ccccc3)nn2)[C@H]1O`, the values for the Kd at Galectin-8, at Galectin-9 and at Galectin-7 were over 5000 µM, 540 µM and 2100 µM, respectively.
For the compound `CO[C@@H]1O[C@H](CO)[C@@H](O[C@@H]2O[C@H](CO)[C@H](O)[C@H](O)[C@H]2O)[C@H](O)[C@H]1NC(C)=O`, the dissociation constant Kd at Galectin-8 is 1000 µM; at Galectin-3 it was 59 µM; on Galectin-9, 490 µM; at Galectin-7, 5500 µM.

What is called Kd is the constant that tells how readily two partners part at equilibrium. Higher therefore signals lower affinity.

For the origin of these results see ChEMBL document CHEMBL1250422 (Bioorg Med Chem, 2010).
